Test results reported in ChEMBL document CHEMBL2177069, “Novel peptidomimetic compounds containing redox active chalcogens and quinones as potential anticancer agents” (Eur J Med Chem, 2012).

Key:
[1] = tested on: HT-29; test: Cytotoxicity against human HT-29 cells; format: functional
[2] = tested on: TK-10; test: Cytotoxicity against human TK10 cells; format: functional
[3] = tested on: Saccharomyces cerevisiae; test: Growth inhibition of GTT2-deficient Saccharomyces cerevisiae YLL060C mutant at 20 ug/disc after 24 to 48 hrs by agar diffusion assay; format: functional; settings: read-out: DIZ
Procedure, shortened: (§1)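 S. cerevisiae deletion mutants or wild type grown on YPD, seeded into liquid agar medium at an optical density of 0.1. 6 mm paper discs soaked with methanolic compound solution were placed on the plates and incubated at 30 °C. Growth was checked after 1 and 2 days, and the inhibition zone diameter was recorded in mm.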

[4] = tested on: NCI-H23; test: Cytotoxicity against human NCI-H23 cells; format: functional
[5] = tested on: IGROV-1; test: Cytotoxicity against human IGROV1 cells; format: functional
[6] = tested on: A498; test: Cytotoxicity against human A498 cells; format: functional
[7] = tested on: SNB-75; test: Cytotoxicity against human SNB75 cells; format: functional
[8] = tested on: U-251; test: Cytotoxicity against human U251 cells; format: functional
[9] = Cytotoxicity against human 786-O cells; format: functional
[10] = tested on: T47D; test: Cytotoxicity against human T47D cells; format: functional
[11] = tested on: SK-MEL-5; test: Cytotoxicity against human SK-MEL-5 cells; format: functional
[12] = tested on: SK-MEL-28; test: Cytotoxicity against human SK-MEL-28 cells; format: functional
[13] = tested on: SW-620; test: Cytotoxicity against human SW620 cells; format: functional
[14] = tested on: OVCAR-5; test: Cytotoxicity against human OVCAR5 cells; format: functional
[15] = Cytotoxicity against human PHF cells after 24 hrs by MTT assay; format: cell-based
Procedure, shortened: (§2)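 MTT assay. Cells were seeded at 50,000 cells/mL in medium with 10% fetal calf serum and grown for two days at 37 °C, 10% CO2. Serial dilutions of compound were then added for 24 h. MTT was added (final 0.5 mg/mL) for 2 h, and the formazan was pelleted, washed, dissolved in isopropanol with 0.4% HCl and read at 590 nm. IC50 is the concentration giving 50% of untreated-control absorbance, taken from dose-response curves; mean of two parallel experiments.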

[16] = tested on: MDA-MB-435; test: Cytotoxicity against human MDA-MB-435 cells; format: functional
[17] = tested on: SNB-19; test: Cytotoxicity against human SNB19 cells; format: functional
[18] = tested on: Saccharomyces cerevisiae; test: Growth inhibition of GSH2-deficient Saccharomyces cerevisiae YOL049W mutant at 20 ug/disc after 24 to 48 hrs by agar diffusion assay; format: functional; settings: read-out: DIZ; procedure, shortened: as §1
[19] = tested on: M14; test: Cytotoxicity against human M14 cells; format: functional
[20] = tested on: HL-60; test: Cytotoxicity against human HL60 cells; format: functional
[21] = tested on: SR; test: Cytotoxicity against human SR cells; format: functional
[22] = tested on: HCT-15; test: Cytotoxicity against human HCT15 cells; format: functional
[23] = tested on: LOX IMVI; test: Cytotoxicity against human LOXIMVI cells; format: functional
[24] = tested on: A498; test: Cytotoxicity against human A498 cells after 24 hrs by MTT assay; format: functional, cell-based; settings: A498, 24 h; procedure, shortened: as §2
[25] = tested on: NCI-H322M; test: Cytotoxicity against human NCI-H322M cells; format: functional
[26] = tested on: HOP-62; test: Cytotoxicity against human HOP62 cells; format: functional
[27] = tested on: Saccharomyces cerevisiae; test: Growth inhibition of wild type Saccharomyces cerevisiae BY4741 at 20 ug/disc after 24 to 48 hrs by agar diffusion assay; format: functional; settings: read-out: DIZ; procedure, shortened: as §1
[28] = tested on: UACC-62; test: Cytotoxicity against human UACC62 cells; format: functional
[29] = tested on: EKVX; test: Cytotoxicity against human EKVX cells; format: functional
[30] = tested on: HCT-116; test: Cytotoxicity against human HCT116 cells; format: functional
[31] = tested on: SN12C; test: Cytotoxicity against human SN12C cells; format: functional
[32] = tested on: Saccharomyces cerevisiae; test: Growth inhibition of PST2-deficient Saccharomyces cerevisiae YDR032C mutant at 20 ug/disc 24 to 48 hrs by agar diffusion assay; format: functional; settings: read-out: DIZ; procedure, shortened: as §1
[33] = tested on: SF-295; test: Cytotoxicity against human SF295 cells; format: functional
[34] = tested on: RPMI-8226; test: Cytotoxicity against human RPMI8226 cells; format: functional
[35] = tested on: MDA-MB-468; test: Cytotoxicity against human MDA-MB-468 cells; format: functional
[36] = tested on: NCI/ADR-RES; test: Cytotoxicity against human NCI/ADR-RES cells; format: functional
[37] = tested on: MCF7; test: Cytotoxicity against human MCF7 cells after 24 hrs by MTT assay; format: functional, cell-based; settings: MCF7, 24 h; procedure, shortened: as §2
[38] = tested on: SK-MEL-2; test: Cytotoxicity against human SK-MEL-2 cells; format: functional
[39] = tested on: COLO 205; test: Cytotoxicity against human COLO205 cells; format: functional
[40] = tested on: MDA-MB-231; test: Cytotoxicity against human MDA-MB-231 cells; format: functional
[41] = tested on: DU-145; test: Cytotoxicity against human DU145 cells; format: functional

CC1=C([Se]CC(OC(=O)[C@@H](CO)NC(=O)OC(C)(C)C)C(=O)NC(C)(C)C)C(=O)c2ccccc2C1=O (some centres not stated)
GI50 [1]: 2.29 µM | LC50 [1]: 9.77 µM | TGI ([1]; read-out: pTGI (converted)): 4.79 µM | GI50 [2]: 2 µM | LC50 [2]: 6.03 µM | TGI ([2]; read-out: pTGI (converted)): 3.47 µM | zone of inhibition at 20 µg/disc [3]: 21 mm | GI50 [4]: 1.48 µM | LC50 [4]: 6.92 µM | TGI ([4]; read-out: pTGI (converted)): 3.24 µM | GI50 [5]: 1.66 µM | LC50 (concentration killing 50% of cells) [5]: 6.46 µM | TGI ([5]; read-out: pTGI (converted)): 3.24 µM | GI50 [6]: 3.63 µM | LC50 (50% lethal concentration) [6]: 39.8 µM | TGI ([6]; read-out: pTGI (converted)): 15.1 µM | GI50 [7]: 1.29 µM | LC50 [7]: 5.13 µM | TGI ([7]; read-out: pTGI (converted)): 2.57 µM | GI50 [8]: 0.977 µM | LC50 [8]: 6.61 µM | TGI ([8]; read-out: pTGI (converted)): 2.57 µM | GI50 ([9]; 786-0): 1.95 µM | LC50 ([9]; 786-0): 5.89 µM | TGI ([9]; 786-0, read-out: pTGI (converted)): 3.39 µM | GI50 [10]: 0.331 µM | LC50 [10]: 8.91 µM | TGI ([10]; read-out: pTGI (converted)): 1.07 µM | GI50 [11]: 1.58 µM | LC50 [11]: 5.5 µM | TGI ([11]; read-out: pTGI (converted)): 2.95 µM | GI50 [12]: 2.04 µM | LC50 [12]: 6.17 µM | TGI ([12]; read-out: pTGI (converted)): 3.55 µM | GI50 [13]: 1.78 µM | LC50 [13]: 6.31 µM | TGI ([13]; read-out: pTGI (converted)): 3.31 µM | GI50 [14]: 2.09 µM | LC50 [14]: 6.61 µM | TGI ([14]; read-out: pTGI (converted)): 3.72 µM | IC50 [15]: 7 µM | GI50 [16]: 2 µM | LC50 [16]: 8.32 µM | TGI ([16]; read-out: pTGI (converted)): 4.07 µM | GI50 [17]: 0.661 µM | LC50 [17]: 4.9 µM | TGI ([17]; read-out: pTGI (converted)): 2 µM | zone of inhibition at 20 µg/disc [18]: 18 mm | GI50 [19]: 1.66 µM | LC50 [19]: 5.62 µM | TGI ([19]; read-out: pTGI (converted)): 3.02 µM | GI50 [20]: 0.871 µM | LC50 [20]: > 100 µM | TGI ([20]; read-out: pTGI (converted)): 3.8 µM | GI50 [21]: 0.741 µM | LC50 [21]: > 100 µM | GI50 [22]: 2 µM | LC50 [22]: 7.94 µM | TGI ([22]; read-out: pTGI (converted)): 3.98 µM | GI50 [23]: 1.58 µM | LC50 [23]: 5.75 µM | TGI ([23]; read-out: pTGI (converted)): 3.02 µM | IC50 [24]: 5 µM | GI50 [25]: 0.447 µM | LC50 [25]: 32.4 µM | TGI ([25]; read-out: pTGI (converted)): 3.72 µM | GI50 [26]: 0.525 µM | LC50 [26]: 4.37 µM | TGI ([26]; read-out: pTGI (converted)): 1.86 µM | zone of inhibition at 20 µg/disc [27]: 0 mm | GI50 [28]: 1.66 µM | LC50 [28]: 5.62 µM | TGI ([28]; read-out: pTGI (converted)): 3.02 µM | GI50 [29]: 1.78 µM | LC50 [29]: 7.76 µM | TGI ([29]; read-out: pTGI (converted)): 3.72 µM | GI50 [30]: 1.45 µM | LC50 [30]: 5.37 µM | TGI ([30]; read-out: pTGI (converted)): 2.82 µM | GI50 [31]: 1.86 µM | LC50 [31]: 6.31 µM | TGI ([31]; read-out: pTGI (converted)): 3.39 µM | zone of inhibition at 20 µg/disc [32]: 11 mm | GI50 [33]: 0.316 µM | LC50 [33]: 22.4 µM | TGI ([33]; read-out: pTGI (converted)): 1.05 µM | GI50 [34]: 2.75 µM | LC50 [34]: > 100 µM | TGI ([34]; read-out: pTGI (converted)): 8.91 µM | GI50 [35]: 0.759 µM | LC50 [35]: 5.89 µM | TGI ([35]; read-out: pTGI (converted)): 2.29 µM | GI50 [36]: 1.62 µM | TGI ([36]; read-out: pTGI (converted)): 3.09 µM | IC50 [37]: 3 µM | GI50 [38]: 2.19 µM | LC50 [38]: 9.55 µM | TGI ([38]; read-out: pTGI (converted)): 4.57 µM | GI50 [39]: 1.82 µM | CC50 ([39]; read-out: pLC50 (the source's name) (converted)): 6.03 µM | TGI ([39]; read-out: pTGI (converted)): 3.31 µM | GI50 [40]: 1.62 µM | LC50 [40]: 6.03 µM | TGI ([40]; read-out: pTGI (converted)): 3.16 µM | GI50 [41]: 1.91 µM | LC50 [41]: 6.03 µM | TGI ([41]; read-out: pTGI (converted)): 3.39 µM
